The list is not random: actives were taken first. Their share in the collection is about 2.1%.
TbHK1 inh: Trypanosoma brucei hexokinase 1 inhibitors, primary screen, biochemical, G6PDH-coupled NADH absorbance, MLSCN library | hexokinase 1 [Trypanosoma brucei] | recombinant TbHK1, G6PDH-coupled NADH A340 | inhibition, % at 10 µM | 220,000 compounds, 0.11% hits | AID 1430, 2008;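 active means inhibition of 50% or more in the single-dose primary screen; inactive means inhibition below 50%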
Hck-Nef inh: inhibitors of Nef-activated human Hck kinase, primary screen, biochemical, Z-Lyte FRET, 384-well, Hck-YEEI; Recombinant Hck-YEEI plus Nef, Z-Lyte FRET kinase assay; inhibition, % at 20 µM; 220,000 compounds, 0.68% hits; AID 463187, 2010;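 active means Hck-Nef kinase inhibition above about 50%, limit read from the data; inactive means inhibition below that limit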;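 further: 0% = DMSO with Hck plus Nef and 100% = Hck alone without Nef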
Runt-SMMHC FRET: inhibitors of RUNX1 Runt–CBFb-SMMHC binding, primary screen, biochemical, FRET, Cerulean-Runt, Venus-CBFb-SMMHC, uHTS; Runt-related transcription factor 1 (Homo sapiens) + Core-binding factor subunit beta …; Cerulean-Runt/Venus-CBFb-SMMHC FRET ratio 530/480, 1 h; inhibition, % at 20 µM; 220,000 compounds, 0.74% hits;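 active means mean inhibition across duplicate retests at 20 µM reaching about 50%, limit read from the data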;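 further: 0% = DMSO wells and 100% = wells with excess untagged CBFb-SMMHC; inhibitors lower the FRET ratio by blocking Runt binding to CBFb-SMMHC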
Target sequence (Q01196 whole entry, looked up): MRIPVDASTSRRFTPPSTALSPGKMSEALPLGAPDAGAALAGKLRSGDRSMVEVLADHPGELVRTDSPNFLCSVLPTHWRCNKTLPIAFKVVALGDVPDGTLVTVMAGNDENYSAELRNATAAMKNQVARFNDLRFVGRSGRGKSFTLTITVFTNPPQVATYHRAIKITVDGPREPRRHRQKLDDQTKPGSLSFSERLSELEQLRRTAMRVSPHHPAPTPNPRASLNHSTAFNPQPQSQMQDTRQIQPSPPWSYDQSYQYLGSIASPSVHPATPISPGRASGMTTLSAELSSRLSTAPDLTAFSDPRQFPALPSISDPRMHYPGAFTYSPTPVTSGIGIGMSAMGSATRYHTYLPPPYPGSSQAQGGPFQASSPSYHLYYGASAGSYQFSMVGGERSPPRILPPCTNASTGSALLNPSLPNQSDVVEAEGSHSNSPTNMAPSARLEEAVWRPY
Target sequence (Q13951 whole entry, looked up): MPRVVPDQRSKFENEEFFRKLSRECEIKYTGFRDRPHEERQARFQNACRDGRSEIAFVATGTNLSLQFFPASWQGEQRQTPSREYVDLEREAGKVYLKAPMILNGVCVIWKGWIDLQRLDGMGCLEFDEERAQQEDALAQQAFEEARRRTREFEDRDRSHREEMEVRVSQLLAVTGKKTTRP
RanGTP-Impb inh: inhibitors of RanGTP-importin-beta interaction, primary screen, biochemical, FRET, CFP-Ran, YFP-importin-beta, homogeneous. Ran GTPase (GTP-bound) - importin-beta complex. cell-free CFP-Ran/YFP-importin-beta FRET ratio. inhibition, % (test concentration not listed). 300,000 compounds, 1.1% hits. AID 2216, 2009;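 active means more than half of the replicate wells show a fall in the fluorescence ratio signal beyond about 16%, limit read from the data, passing the limit was not always enough; inconclusive means exactly half of the replicate wells pass the set limit; inactive means fewer than half of replicates pass the limit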;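 further: 0% = DMSO wells and 100% = Ran loaded with GDP instead of GTP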
p97 inhibitor: inhibitors of human p97 ATPase, primary screen, biochemical | Transitional endoplasmic reticulum ATPase (Homo sapiens), P55072 | recombinant p97 ATPase, Kinase-Glo ATP luminescence, 3 h | inhibition, % at 8 µM | 220,000 compounds, 0.42% hits | AID 1481, 2009; in the data active means inhibition above about 15%;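 further: 0% = DMSO vehicle and 100% = wells lacking enzyme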
Runt-CBFb FRET: inhibitors of RUNX1 Runt–CBFb binding, primary screen, biochemical, FRET, Cerulean-Runt, Venus-CBFb, uHTS. Cerulean-Runt/Venus-CBFb FRET ratio 530/480, 1 h. inhibition, % at 20 µM. 220,000 compounds, 0.46% hits. AID 1496, 2009;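 active means inhibition over about 50% at 20 µM in the single-dose screen, limit read from the data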;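 further: 0% = DMSO wells and 100% = excess unlabeled CBFb competitor control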
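Assay system: Cerulean-Runt domain fusion protein, energy donor; Signal: fluorescence energy transfer, 422 nm excitation, 530/480 nm emission; Timing: 1 h compound exposure, room temperature; Control set: unlabeled CBFb; Medium: Tris buffer pH 7.5 with salts and BSA; Compound: single test concentration of 20 µM, 1% DMSO final; Probe or stimulus: Venus-CBFb 100 nM.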
The depositor's hits bear a star; ? = inconclusive; / = no result shown.

SMILES	TbHK1 inh	Hck-Nef inh	Runt-SMMHC FRET	RanGTP-Impb inh	p97 inhibitor	Runt-CBFb FRET
CN(C)C(=O)Oc1ccc2nnc3ccnn3c2c1	/	/	/	71.8*	/	/
O=C(N/N=C/c1c(O)n(C2CCCCC2)c(=S)[nH]c1=O)c1ccccc1O	/	/	/	12.7	/	/
Cc1nc2ccccc2c(=O)n1-c1ccc(Cl)cc1[N+](=O)[O-]	-3.5	2.6	-1.0	-2.7	3.2	3.0
O=C(N/N=C/c1c(O)n(Cc2ccc(F)cc2)c(=S)[nH]c1=O)c1ccncc1	-26.1	-52.9	83.7*	10.3	5.8	69.2*
CC/C(=N\NC(=O)c1ccccc1)c1c(O)n(Cc2ccccc2)c(=O)[nH]c1=O	-18.9	-0.1	2.8	6.2	-7.0	-0.5
COc1ccc(CCNC(=O)c2c(N)n(CCN3CCOCC3)c3nc4ccccc4nc23)cc1	-31.7	46.8	83.0*	69.3*	-5.5	66.8*
Cc1ccc(Sc2ccc(C=C3C(=O)N(C)C(=O)N(C)C3=O)o2)cc1	-4.4	70.3*	-5.8	?	1.5	7.8
CN(C)C(=O)Oc1ccc(OCc2nc3ccccc3[nH]2)cc1	2.4	-3.0	0.1	-3.2	-51.2	-1.8
CCC(C)NC(=O)c1c(N)n(CCCOC)c2nc3ccccc3nc12 (centres undefined)	-8.6	48.3	20.1	112.5*	-9.1	-9.6
COc1ccc2c3c([nH]c2c1)C(C)NCC3 (centres undefined)	-13.1	-6.6	85.4*	?	2.0	20.9
COCCNC(=O)c1c(N)n(Cc2ccco2)c2nc3ccccc3nc12	-21.2	48.5	42.1	90.5*	0.4	58.4*
CC(=O)Nc1ccc(S(=O)(=O)NC(CC(=O)N2CCC3(CC2)OCCO3)C(C)C)cc1 (centres undefined)	-0.4	-1.2	0.2	1.2	6.4	0.5
CCC(=O)N1N=C(c2c(O)n(CCc3ccccc3)c(=O)[nH]c2=O)CC1c1ccc(OC)c(OC)c1 (centres undefined)	14.5	21.6	2.9	0.5	13.3	-0.4
CCC(C)NC(=O)c1c(N)n(Cc2ccc3c(c2)OCO3)c2nc3ccccc3nc12 (centres undefined)	-12.1	40.7	25.9	60.4*	6.6	4.7
COCCCn1c(N)c(C(=O)Nc2sc3c(c2C(=O)OC)CCCC3)c2nc3ccccc3nc21	-28.0	-2.0	8.2	11.6	-0.3	93.1*
CCCCn1c(NC(=O)c2ccc(Br)o2)c(C(=O)OCC)c2nc3ccccc3nc21	-4.5	-13.6	23.3	/	16.7*	1.3
CC(Cc1ccccc1)NC(=O)c1ccc(N)cc1 (centres undefined)	/	/	/	-3.2	/	/
COP(=O)(OC)/C(C=O)=N/Nc1ccc([N+](=O)[O-])cc1	-9.8	21.2	-1.5	-0.2	4.9	-1.2
CNS(=O)(=O)c1ccc(-c2ccc(C=C3C(=O)NC(=O)NC3=O)o2)cc1	/	/	/	1.9	/	/
COCCCNC(=O)c1c(NC(=O)c2ccccc2Cl)n(Cc2ccccc2)c2nc3ccccc3nc12	-20.6	6.4	63.3*	71.4*	-3.6	21.8
CN1CCN(c2c(C#N)c(C(F)(F)F)nn2C)CC1	-5.2	-20.2	-4.0	?	-3.9	80.9*
CCC(C)n1c(O)c(/C=N/NC(=O)c2ccncc2)c(=O)[nH]c1=S (centres undefined)	20.5	9.8	77.2*	-1.9	5.5	43.9
CCn1c(O)c(/C=N/NC(=O)c2ccccc2)c(=O)n(CC)c1=S	-23.8	9.6	70.0*	11.0	6.2	35.6
CCCCC(=O)N/N=C/c1c(O)n(-c2cccc3ccccc23)c(=O)[nH]c1=O	-3.5	12.9	-2.9	-1.8	5.1	-0.7
Nc1c(C(=O)OCc2ccccc2)c2nc3ccccc3nc2n1Cc1cccs1	-8.2	4.7	18.5	-0.5	4.6	3.9
SMILES	TbHK1 inh	Hck-Nef inh	Runt-SMMHC FRET	RanGTP-Impb inh	p97 inhibitor	Runt-CBFb FRET
CCCCn1c(O)c(/C=N/NC(=O)c2ccncc2)c(=O)[nH]c1=O	-53.2	-16.1	5.2	1.1	7.2	3.2
CC(C)c1ccc(-n2c(O)c(/C=N/NC(=O)c3ccccc3O)c(=O)[nH]c2=S)cc1	-6.6	7.5	58.8*	3.1	9.5	20.7
CN1C(=O)C(=Cc2ccc(-c3cccc(Cl)c3)o2)C(=O)N(C)C1=O	2.6	25.6	-2.3	2.5	1.1	2.7
O=C1NC(=O)C(=Cc2ccc(-c3cc(Cl)ccc3[N+](=O)[O-])o2)C(=O)N1	-11.1	61.1*	36.8	-0.8	3.6	38.7
Cn1c(=O)c2c(nc(N/N=C/c3c(O)n(-c4ccccc4)c(=S)[nH]c3=O)n2C)n(C)c1=O	-11.4	0.5	-1.8	2.2	3.4	-3.4
O=c1[nH]c(=O)n(Cc2ccccc2)c(O)c1/C=C1\C=Nc2ccccc21	11.5	0.0	92.8*	0.0	2.8	39.4
Cc1ccc(S(=O)(=O)NC(CC(=O)N2CCC3(CC2)OCCO3)c2ccco2)cc1 (centres undefined)	9.9	2.7	1.2	20.5*	8.1	0.1
CCCCn1c(N)c(C(=O)NCCN2CCOCC2)c2nc3ccccc3nc21	-17.1	42.5	65.0*	83.3*	-5.5	20.9
CCn1c(O)c(/C=N/NC(=O)c2ccncc2)c(=O)[nH]c1=S	19.6	6.5	82.3*	5.1	2.7	28.3
O=C(CCl)NCC1CCCO1 (centres undefined)	5.3	21.7	-0.3	2.6	5.0	-1.3
CNCC(=O)c1ccccc1	/	/	/	-0.3	/	/
Fc1cccc(C2NCc3ccccc3-n3cccc32)c1 (centres undefined)	/	/	/	-2.6	/	/
COC[C@]12CN(C)C3C4[C@H](OC)[C@H]1C3([C@@H](OC)C[C@H]2O)[C@@H]1C[C@@]2(O)[C@H](OC(=O)c3ccccc3)[C@@H]1[C@]4(OC(C)=O)[C@@H](O)[C@@H]2OC	/	/	/	4.7	/	/
CCN1CCC(N(C)C2CCCCC2)CC1	/	/	/	-2.9	/	/
COc1ccc2[nH]c3c(c2c1)CCNC3C (centres undefined)	/	/	/	-3.8	/	/
CCCCOCCCn1c(N)c(C(=O)OC(C)COC)c2nc3ccccc3nc21 (centres undefined)	-6.5	15.9	127.7*	5.4	1.1	41.2
C=CCNC(=O)c1c(N)n(Cc2ccco2)c2nc3ccccc3nc12	-14.1	35.6	42.1	77.1*	-4.8	75.8*
